The results in this text go back to ChEMBL document CHEMBL4715793 (J Med Chem, 2016).

Calls of active or inactive are those of the source. The rule behind the calls is not given here.

Series [1] is described as follows: Antiviral activity against HCV subtype 2a J6/JFH/JC1 infected in human Huh7.5 cells assessed as reduction in viral RNA levels measured after 72 hrs by qRT-PCR analysis. Particulars: Hepatitis C virus, J6/JFH/JC1, Huh7.5, 72 h. Background: Quantitative PCR measures a nucleic acid by following its amplification.
A short description of series [2]: Selectivity index, ratio of CC50 for cytotoxicity against human Huh7.5 cells assessed as reduction in cell viability incubated for 72 hrs by MTT assay to EC50 for antiviral activity against HCV genotype 2a J6/JFH/JC1 infected in human Huh7.5 cells assessed as reduction in viral RNA levels measured after 72 hrs by qRT-PCR analysis. The following applies: read-out: Ratio CC50/EC50. In kind it is toxicity, cell-based. A general note: Tetrazolium assays rely on reduction of a dye to a coloured formazan, in cell work by metabolically active cells.

Series [3] is described as follows: Cytotoxicity against human Huh7.5 cells assessed as reduction in cell viability incubated for 72 hrs by MTT assay. It is filed as cell-based. The essentials:
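Huh7.5 cells seeded at 3 × 10^4/cm2, grown 24 h, then exposed to compound for 72 h. Viability read by MTT assay. CC50 by Reed & Muench method, mean ± SD from three independent experiments.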

Series [4] is described as follows: Inhibition of NS5A in HCV genotype 1b infected in HuH7.5Lcu-Neo cells assessed as reduction in viral replication by luciferase reporter gene assay. Particulars: Hepatitis C virus. In kind it is cell-based, Hepatitis C virus subtype 1b. A general note: Reporter assays use an easily measured gene product as a stand-in for the process of interest.
The subject of series [5] is Hepatitis C virus. Nature of the series: Antiviral activity against HCV J6/JFH/JC1 harboring S282T mutant infected in human Huh7.5 cells assessed as inhibition of viral replication measured after 72 hrs by qRT-PCR analysis. It is filed as functional, organism-based, Hepacivirus hominis. Particulars: J6/JFH/JC1, Huh7.5, 72 h.
Series [6] concerns the target T1, Chondroitin sulfate N-acetylgalactosaminyltransferase 1 (Homo sapiens) (UniProt Q8TDX6).
T1 sequence (whole entry): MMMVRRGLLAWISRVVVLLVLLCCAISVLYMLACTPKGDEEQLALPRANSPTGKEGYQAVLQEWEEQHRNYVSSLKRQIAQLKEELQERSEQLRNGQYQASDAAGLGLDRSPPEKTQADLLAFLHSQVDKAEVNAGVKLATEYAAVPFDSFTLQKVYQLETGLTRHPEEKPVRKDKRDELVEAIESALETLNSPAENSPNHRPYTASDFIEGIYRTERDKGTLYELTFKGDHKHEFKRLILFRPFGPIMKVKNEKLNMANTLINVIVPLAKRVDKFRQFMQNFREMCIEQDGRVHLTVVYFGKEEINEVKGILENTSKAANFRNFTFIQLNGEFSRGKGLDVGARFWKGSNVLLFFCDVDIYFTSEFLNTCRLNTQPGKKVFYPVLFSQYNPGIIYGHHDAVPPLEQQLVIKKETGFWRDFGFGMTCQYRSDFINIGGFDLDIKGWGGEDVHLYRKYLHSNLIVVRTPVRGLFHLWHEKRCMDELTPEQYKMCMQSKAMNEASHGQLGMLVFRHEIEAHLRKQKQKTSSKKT
Put plainly: Destabilization of CSGalNacT-1 in human Huh7.5 cells assessed as down regulation of CSGalNacT-1 protein levels measured after 72 hrs by Western blot analysis. In kind it is cell-based. The following applies: dose 0.2-25 µM.

Series [7] deals with Hepatitis C virus. Nature of the series: Antiviral activity against HCV J6/JFH/JC1 harboring A156T mutant infected in human Huh7.5 cells assessed as inhibition of viral replication measured after 72 hrs by qRT-PCR analysis. It is filed as functional, organism-based, Hepacivirus hominis. The following applies: J6/JFH/JC1, Huh7.5, 72 h.
Series [8] has as its system Hepatitis C virus. Put plainly: Antiviral activity against HCV subgenomic replicon harboring I377-3'del.S infected in human GS4.3 cells assessed as inhibition of viral replication at 6.25 to 25 uM after 72 hrs by qRT-PCR analysis. It is filed as functional, organism-based. The following applies: Hepacivirus hominis, dose 6.25-25 µM. The method, boiled down: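 GS4.3 cells (Huh7 carrying HCV subgenomic replicon I377-3′del.S) seeded at 3 × 10^4/cm2, after 24 h treated with compound or solvent control. After 72 h intracellular RNA extracted and replicon RNA measured by qRT-PCR. Cytotoxicity checked by MTT at 72 h.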

Series [9] concerns Hepatitis C virus. Nature of the series: Antiviral activity against wild-type HCV J6/JFH/JC1 infected in human Huh7.5 cells assessed as inhibition of viral replication measured after 72 hrs by qRT-PCR analysis. In kind it is functional, organism-based, Hepacivirus hominis. The following applies: J6/JFH/JC1, Huh7.5, 72 h. The method, boiled down:
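Huh7.5 cells seeded at 3 × 10^4/cm2 and incubated 24 h. Infected with wild-type HCVcc stock (45 IU/cell) with compound or solvent control added at the same time. After 72 h, intracellular RNA measured by one-step qRT-PCR and core protein by Western blot. EC50 by Reed & Muench method, mean ± SD from three independent experiments.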

The test system of series [10] is Hepatitis C virus. Put plainly: Antiviral activity against HCV J6/JFH/JC1 harboring D168V mutant infected in human Huh7.5 cells assessed as inhibition of viral replication measured after 72 hrs by qRT-PCR analysis. It is filed as functional, organism-based, Hepacivirus hominis. The following applies: J6/JFH/JC1, Huh7.5, 72 h.
A short description of series [11]: Resistance ratio of EC50 for antiviral activity against HCV J6/JFH/JC1 harboring D168V mutant infected in human Huh7.5 cells to EC50 for antiviral activity against wild-type HCV J6/JFH/JC1 infected in human Huh7.5 cells. In kind it is functional.

Regarding `CC/C=C/c1cc(OC)c(CC=C(C)C)c(O)c1C(=O)O`, in [1], the EC50 worked out at 1.02 µM. Besides, in series [2], the selectivity ratio at 72 h stood at 71. Moreover, the CC50 at 72 h in [3] worked out at 72.9 µM.
Consider `COC(=O)c1c(CCc2ccccc2)cc(OC)c(CC=C(C)C)c1O`, for which, in series [1], the 50% effective concentration (EC50) was 16.1 µM. For the same compound, the selectivity ratio at 72 h in series [2] was 8. Also, the CC50 at 72 h in series [3] was 122 µM.
Turning to `COc1cc(/C=C/c2ccc(O)cc2)c(C(=O)O)c(O)c1CC=C(C)C`, the EC50 in series [1] was 0.33 µM. Besides, in series [2], the selectivity ratio at 72 h is 49. In addition, in series [3], the CC50 at 72 h came to 16.1 µM.
Regarding `COc1cc(/C=C/c2cccc(C)c2)c(C(=O)O)c(O)c1CC=C(C)C`, in [1], the EC50 was 1.95 µM. Moreover, the selectivity ratio at 72 h in [2] stood at 42. Also, the CC50 at 72 h in series [3] was 82.5 µM.
For `CCOC(=O)c1c(/C=C/c2ccccc2)cc(OC)c(CC=C(C)C)c1O`, in that order: 4.13 µM, 47 and 195 µM.
Turning to `C/C=C/C[C@@H](C)[C@@H](O)[C@H]1C(=O)N[C@@H](CC)C(=O)N(C)[C@H](C)C(=O)N(CC)[C@@H](C(C)C)C(=O)N[C@@H](C(C)C)C(=O)N(C)[C@@H](CC(C)C)C(=O)N[C@@H](C)C(=O)N[C@H](C)C(=O)N(C)[C@@H](CC(C)C)C(=O)N(C)[C@@H](CC(C)C)C(=O)N(C)[C@@H](C(C)C)C(=O)N1C` [ALISPORIVIR], the EC50 in series [4] worked out at 0.0158 µM.
For `CC(C)OC(=O)[C@H](C)N[P@](=O)(OC[C@H]1O[C@@H](n2ccc(=O)[nH]c2=O)[C@](C)(F)[C@@H]1O)Oc1ccccc1` [SOFOSBUVIR], in series [5], the EC50 amounted to 0.29 µM.
In the case of `COC(=O)c1c(O)cc(OC)cc1/C=C/c1ccccc1`, the Activity result in series [6] was “Dose-dependent effect”.
Regarding `COc1cc(/C=C/c2cccs2)c(C(=O)O)c(O)c1CC=C(C)C`, in series [1], the half-maximal effective concentration (EC50) amounted to 3.7 µM. Also, the selectivity ratio at 72 h in [2] turned out to be 22. Besides, the half-maximal cytotoxic concentration (CC50) at 72 h in series [3] was 83 µM.
In the case of `COc1cc(/C=C/c2ccc(C)cc2)c(C(=O)O)c(O)c1CC=C(C)C`, the EC50 in series [1] worked out at 6.54 µM. Besides, the selectivity ratio at 72 h in series [2] came out at 13. Also, the CC50 at 72 h in [3] came to 82.9 µM.
Consider `COc1cc(/C=C/c2ccccc2Cl)c(C(=O)O)c(O)c1CC=C(C)C`, for which the EC50 in [1] was 1.03 µM. In addition, the selectivity ratio at 72 h in series [2] worked out at 39. The CC50 at 72 h in [3] worked out at 39.5 µM.
For `COc1cc(/C=C/c2ccccc2C)c(C(=O)O)c(O)c1CC=C(C)C` the same measures were 5.92 µM, 9 and 55.3 µM.
Take `CCC[C@H](NC(=O)[C@@H]1[C@H]2CCC[C@H]2CN1C(=O)[C@@H](NC(=O)[C@@H](NC(=O)c1cnccn1)C1CCCCC1)C(C)(C)C)C(=O)C(=O)NC1CC1`: the EC50 was 0.008 µM in series [1], 0.62 µM in series [7] and 20 nM in series [9]. Besides, the result in [8] was Active. For the same compound, in series [2], the selectivity ratio at 72 h turned out to be 5700. For the same compound, the half-maximal cytotoxic concentration (CC50) at 72 h in series [3] amounted to 44.9 µM.
On to `COc1cc(/C=C/c2ccccc2)cc(O)c1CC=C(C)C`, for which the EC50 in [1] came to 12 µM. In addition, the selectivity ratio at 72 h in series [2] came out at 1.8. The CC50 at 72 h in [3] was found to be 21.4 µM.
As to `COc1ccc2c(O[C@@H]3C[C@H]4C(=O)N[C@]5(C(=O)NS(=O)(=O)C6CC6)C[C@H]5/C=C\CCCCN(C)C(=O)[C@@H]4C3)cc(-c3nc(C(C)C)cs3)nc2c1C`, the EC50 in series [10] was found to be 0.93 µM; in [9], 40 nM. For the same compound, in series [11], the “Ratio EC50” value is given as 23.3.
`COc1cc(/C=C/c2ccc(F)cc2)c(C(=O)O)c(O)c1CC=C(C)C`: the EC50 in series [1] turned out to be 1.49 µM. Besides, in series [2], the selectivity ratio at 72 h amounted to 46. Moreover, the CC50 at 72 h in series [3] worked out at 69.2 µM.
On to `COC(=O)c1c(/C=C(\C)c2ccccc2)cc(OC)c(CC=C(C)C)c1O`, for which, in series [1], the half-maximal effective concentration (EC50) was determined as 2.89 µM. The selectivity ratio at 72 h in [2] came out at 35. Moreover, in series [3], the CC50 at 72 h was 102 µM.
Turning to `COc1cc(/C=C(\C)c2ccccc2)c(C(=O)O)c(O)c1CC=C(C)C`, in series [1], the 50% effective concentration (EC50) worked out at 1.7 µM. The selectivity ratio at 72 h in [2] is 45. Besides, the half-maximal cytotoxic concentration (CC50) at 72 h in series [3] worked out at 76.8 µM.
Turning to `COC(=O)c1c(/C=C/c2ccccc2)cc(OC)c(CC=C(C)C)c1O`, in series [1], the EC50 came out at 4.87 µM. For the same compound, in [2], the selectivity ratio at 72 h was over 41. Moreover, the CC50 at 72 h in series [3] is over 200 µM.
With `COc1cc(/C=C/C=C/c2ccccc2)c(C(=O)O)c(O)c1CC=C(C)C`, in [1], the EC50 worked out at 13.4 µM. For the same compound, in [2], the selectivity ratio at 72 h was found to be 7. Also, the CC50 at 72 h in [3] was 96.9 µM.
As for `COC(=O)N[C@H](C(=O)N1CCC[C@H]1c1ncc(-c2ccc(-c3ccc(-c4cnc([C@@H]5CCCN5C(=O)[C@@H](NC(=O)OC)C(C)C)[nH]4)cc3)cc2)[nH]1)C(C)C`, the EC50 in series [9] came out at 0.0177 nM.
Turning to `CC/C=C/c1cc(OC)c(CC=C(C)C)c(O)c1C(=O)OC`, the EC50 in series [1] stood at 24.8 µM. In addition, in [2], the selectivity ratio at 72 h is 4. For the same compound, the CC50 at 72 h in series [3] came out at 89.3 µM.
As to `COc1cc(CCc2ccccc2)c(C(=O)O)c(O)c1CC=C(C)C` [AMORFRUTIN A], in series [1], the EC50 was determined as 1.68 µM. In addition, in series [2], the selectivity ratio at 72 h came out at 35. In [3], the CC50 at 72 h was determined as 59.4 µM.

A word on the EC50: it is the concentration that produces a half-maximal response. The term CC50 denotes the concentration that lowers cell viability or growth by half.
